Screening results (PubChem)
PLK1 inh: human PLK1 kinase inhibitors, primary screen, biochemical, TR-FRET; inhibition, % at 10 µM; recombinant PLK1 kinase, TR-FRET peptide phosphorylation; 97,000 compounds, 0.53% hits; Serine/threonine-protein kinase PLK1 (Homo sapiens), P53350;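 active = inhibition of 50% or more in the single-concentration screen; inactive = inhibition below 50%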;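 note: 0% = DMSO max control and 100% = H-89 dihydrochloride min control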
Target sequence (P53350 whole entry, looked up): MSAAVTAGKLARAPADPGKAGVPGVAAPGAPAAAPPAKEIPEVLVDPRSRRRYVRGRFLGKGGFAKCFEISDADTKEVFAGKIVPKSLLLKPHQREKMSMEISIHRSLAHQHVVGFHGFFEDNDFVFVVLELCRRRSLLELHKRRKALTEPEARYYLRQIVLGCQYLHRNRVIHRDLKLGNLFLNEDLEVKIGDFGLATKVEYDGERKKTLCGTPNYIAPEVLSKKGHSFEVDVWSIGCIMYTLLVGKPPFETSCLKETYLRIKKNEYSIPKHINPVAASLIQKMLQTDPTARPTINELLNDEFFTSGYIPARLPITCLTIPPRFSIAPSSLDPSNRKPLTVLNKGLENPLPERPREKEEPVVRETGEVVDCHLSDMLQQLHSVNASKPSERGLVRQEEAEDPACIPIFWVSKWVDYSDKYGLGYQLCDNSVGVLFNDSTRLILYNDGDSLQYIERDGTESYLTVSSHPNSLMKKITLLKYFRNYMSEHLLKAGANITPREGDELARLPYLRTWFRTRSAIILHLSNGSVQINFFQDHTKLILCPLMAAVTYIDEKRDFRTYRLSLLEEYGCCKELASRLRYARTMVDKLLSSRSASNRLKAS
hDAT+cocaine: changed hDAT dopamine uptake under cocaine IC80, either direction, primary screen, cocaine antagonist project, cell-based, LLC-PK1 hDAT, [14C]-dopamine uptake, MLSMR; B-score at 10 µM; LLC-PK1 hDAT cells, [14C]-dopamine uptake with cocaine IC80; actives deviate in either direction; Sodium-dependent dopamine transporter (Homo sapiens), Q01959; 110,000 compounds, 1.3% hits;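 active = Z score or B-score, a plate-position-corrected score, falls beyond the plate's 99.7% confidence bounds, in either direction; inactive = both scores lie inside the 99.7% bounds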;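 note: scored against the spread of the other compound wells on the same plate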
PTPN22 act: LYP phosphatase activators, primary screen, biochemical, DiFMUP fluorescence, 2 µM | Tyrosine-protein phosphatase non-receptor type 22 (Homo sapiens), Q9Y2R2 | recombinant LYP; 0 = plate median, 100 = signal doubled | activation, % at 2 µM | 96,000 compounds, 0.11% hits;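 active = activation at 2 µM above a set limit, the mean plus 5 SD, cut at about 37% in these data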
PLK1 PBD inh: Plk1 polo box domain binding inhibitors, primary screen, biochemical, fluorescence polarization; Plk1 PBD phosphopeptide binding; inhibition, %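 (tested at about 20 µM)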; 97,000 compounds, 0.13% hits; in the data active = inhibition above about 34%, passing the limit was not always enough
LYP inh 2: PTPN22 phosphatase inhibitors, primary screen, biochemical, DiFMUP fluorescence, 2 µM; Tyrosine-protein phosphatase non-receptor type 22 (Homo sapiens), Q9Y2R2; inhibition, % at 2 µM; AID 640, 2007; recombinant LYP catalytic domain; 96,000 compounds, 0.21% hits;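 active = inhibition at 2 µM at or above a set limit, the screen mean plus 3 SD, cut at about 24% in these data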;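 note: 0% = DMSO with enzyme and 100% = enzyme fully blocked by orthovanadate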
Rev-RRE block: HIV-1 Rev-RRE binding inhibitors, primary screen, biochemical, FRET, protein-RNA interaction | P05866 | Rev peptide-RRE RNA binding | inhibition, % at 8 µM | 97,000 compounds, 0.79% hits | AID 704, 2007;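 active = inhibition above the screen-wide mean plus 3 SD, cut at about 35% in these data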;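 note: 0% = median DMSO wells and 100% = median Neomycin B control wells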
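Test system – labelled RRE RNA duplex and labelled Rev peptide · Signal – fluorescein-to-Cy5 FRET, 480 nm excitation · Evaluation – % inhibition of FRET ratio versus controls · Benchmarks – DMSO low control, neomycin B high control · Incubation – 5 min RNA-compound premix plus 15 min binding step, 25 °C · Medium – HEPES pH 7.5 salt buffer with EDTA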
LYP act confirm: retest of PTPN22 activators, confirmation, biochemical, DiFMUP fluorescence, single concentration. shares compounds with PTPN22 act. Recombinant LYP, activation; zero set by plate's median compound well. activation, % at 2 µM. 100 tested, under 10 active; call rule not given here
Active calls of the source: *; · = no result shown. Compounds with a hit are over-represented: about 2.7% of the library has one in this group of screens.

SMILES	PLK1 inh	hDAT+cocaine	PTPN22 act	PLK1 PBD inh	LYP inh 2	Rev-RRE block	LYP act confirm
CCCCNC(=O)C(c1ccc(OCC(=O)OC)c(C(=O)OC)c1)N(CCc1c[nH]c2ccccc12)C(=O)CCCCCN1C(=O)NC(c2ccc(-c3ccccc3)cc2)C(C(=O)OCc2ccccc2)=C1C (stereo not given)	·	-0.569	·	·	·	·	·
C=CCSc1nc(NC)c2sccc2n1	-8.8	0.00638	2.8	-18.1	0.0	3.1	·
CCOC(=O)CSCc1c(C#N)c2ccccc2n1C	-10.7	0.00418	39.8*	15.1	-42.0	1.8	3.9
Cc1cccc(CSc2ncc(CO)n2C)c1	-4.4	0.707	37.9*	1.7	-41.3	6.0	-4.0
CCOc1ccc2cc(C#N)c(SCC(=O)NC(C)CC)nc2c1 (stereo not given)	-9.9	-0.271	3.3	-5.6	-5.2	15.5	·
CCOc1ccc(OCC)c(NC(=O)CSc2nc3c(c(=O)n(C)c(=O)n3C)n2CC)c1	-9.6	-0.521	-6.8	-7.2	9.8	6.5	·
CC(C)c1nc(CN(C)C(=O)N[C@H](C(=O)N[C@@H](Cc2ccccc2)C[C@H](O)[C@H](Cc2ccccc2)NC(=O)OCc2cncs2)C(C)C)cs1	·	0.852	·	·	·	·	·
O=C1c2ccccc2C(=O)N1c1n[nH]c(CCc2ccccc2)n1	-13.2	-0.93	42.7*	-18.1	-48.8	3.7	-3.6
CCOC(=O)C(Oc1ccc2c(-c3ccc(OC)cc3)cc(=O)oc2c1C)c1ccccc1 (stereo not given)	-1.9	1.81	43.6*	-6.3	-37.9	-2.0	-10.0
CCc1onc(C)c1C(=O)Nc1cc(C)ccc1OC	-14.3	-0.284	40.0*	14.9	-44.2	2.5	-3.7
CC1CCN(c2ccc(/C=N/n3nnnc3N)cc2[N+](=O)[O-])CC1	-9.0	-0.0121	-2.5	5.5	0.1	17.9	·
CCOC(=O)c1c(NC(=O)CN2CCCCC2)sc2c1CCN(C(=O)OCC)C2	4.5	0.467	-0.5	-20.1	-3.0	6.7	·
CCN1C(=O)C2C(c3cccc(F)c3)NC(CC)(C(=O)OC)C2C1=O (stereo not given)	-7.6	-0.247	41.5*	-1.8	-42.0	-1.5	7.3
CC1=C(C(N)=O)C(c2cccnc2)n2nc(SCc3ccccc3Cl)nc2N1 (stereo not given)	-13.9	-0.14	46.4*	8.6	-48.4	-2.0	3.1
CCOC(=O)c1c(C)oc2ccc(O)c(CN(C)C)c12	-6.0	0.00253	-4.5	-16.5	3.7	-4.0	·
Nc1cc(N)nc(SCC(=O)c2ccccc2)n1	-12.1	-0.0517	43.1*	-1.1	-39.6	-2.5	3.8
Cc1ccc([N+](=O)[O-])cc1NC(=O)CN1CCC(C)CC1	-9.9	·	-9.2	-10.5	13.7	3.5	·
